Source: PubChem
Sampled rows, rich in hits. Any-hit rate of the full collection: about 12%.
CHOP inhibitor: inhibitors of CHOP promoter induction, primary screen, cell-based, unfolded protein response, luciferase reporter; 220,000 tested, 3.8% active; inhibition, % at 10 µM; AID 2732, 2010; CHO-K1 CHOP-promoter luciferase, tunicamycin-induced, 15-18 h;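 active = compounds that reduced the stress-induced luciferase reporter signal by more than about 70% of percent inhibition, limit read from the data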;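 also: 0% = tunicamycin plus vehicle and 100% = wells without tunicamycin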
Autophagy HCS: autophagy modulators in MEF cells, primary screen, imaging, high-content, MEF GFP-LC3; calls only at 10 µM (by protocol); MEF GFP-LC3 puncta imaging; test concentration mostly 10 µM; 190,000 tested, 0.98% active;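 active = percentage of spot-positive cells more than 3 SD above its plate mean, without a fluorescence outlier flag or 80% toxicity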;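 also: spot-positive cell cutoff set from DMSO-treated cells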
bCat nuc transl: modulators of beta-catenin nuclear translocation, primary screen, imaging, HeLa cells, immunofluorescence, high-content; AID 1665, 2009; 190,000 tested, 0.3% active; nuclear translocation activity, % at 5 µM;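 active = nuclear translocation activity above 50% at 5 µM, with a well cell count of 50 or more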;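 also: per-cell ratio of nuclear to cytoplasmic median beta-catenin stain intensity; plate controls were DMSO negative control for no effect and GSK-3 inhibitor IX positive control for full effect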
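assay system = human HeLa cells, endogenous beta-catenin | times = compound treatment 24 h, 37°C, 5% CO2 | detection = Anti-beta-catenin immunofluorescence on PFA-fixed, Triton-permeabilized cells, DAPI nuclei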
Lmaj promast: Leishmania major promastigote growth inhibition, primary screen | Leishmania major promastigotes, resazurin fluorescence viability | inhibition, % at 10 µM | 200,000 tested, 9% active | AID 1063, 2008; in the data active = inhibition above about 50%;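 also: promastigotes grown with compound for 44 hours at 28 °C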
MT stabilizer: microtubule stabilizers in HeLa cells, primary screen, imaging, high-content imaging; HeLa tubulin immunostaining HCS, 24 h; share of cells brighter than vehicle mean+2SD; % tubulin-high responders, % at 10 µM; 200,000 tested, 0.83% active; AID 2205, 2009;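 active = plate Z-score above 3 for both tubulin-high and condensed-nucleus cell shares, with cell loss under 80%, at 10 µM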;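 also: anti alpha tubulin signal scored within the nucleus-defined area of each cell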
Dynein cargo inh: inhibitors of GR-EGFP nuclear translocation, primary screen, dynein cargo transport inhibitor project, imaging, high-content, 3617.4 mouse cells. test concentration mostly 20 µM; stimulated with dexamethasone, 1 µM; active compounds read low. z-score, hits read low. 220,000 tested, 0.47% active;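 active = plate z-score of nuclear minus cytoplasmic receptor signal below a set negative limit, without overly bright fluorescence or cell loss, cut at about -3.5 in these data, passing the limit was not always enough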;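 also: z-score of nuclear minus cytoplasmic ring GR-EGFP intensity difference per well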
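Buffer or medium: tet-free medium with charcoal-stripped serum / Also added: dexamethasone agonist, 1.0 µM final, for 30 min / Timing: induction 48 h, compound 1 h, agonist 30 min / Measured by: high-content fluorescence imaging after fixation / Read-out: nuclear-to-cytoplasmic GR-EGFP distribution per well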
Numbers without * were called inactive; i = inactive; nt = no result given; + = active, no number; ! = not confirmed by another sample.

SMILES	CHOP inhibitor	Autophagy HCS	bCat nuc transl	Lmaj promast	MT stabilizer	Dynein cargo inh
CCOC(=O)c1cc(C#N)c(SC)nc1C	20.2	nt	-2.6	nt	nt	-0.288
CCSc1ccccc1C(=O)N1CCN(c2ccc([N+](=O)[O-])cc2)CC1	35.5	i	0.7	4.0	3.9	-0.446
CC1=CC(C)(C)[N+](C)=CN1c1ccccc1	8.4	i	nt	-5.5	5.9	-0.516
N=c1sccn1CC(=O)Nc1cccc(Oc2ccccc2)c1	23.5	i	1.8	10.4	2.0	-0.282
C=CCC(C#Cc1ccc(C)cc1)N(CC)CC (stereo not given)	50.3	i	nt	-2.6	1.2	-1.37
Cc1ccc(NC(=O)Nc2ccccc2C(=O)NCc2ccccc2)cc1	56.1	i	nt	-2.6	1.3	-0.746
CN(NC(=O)c1cccc(Cl)c1)c1nc(-c2ccccc2)nnc1C(F)(F)F	24.2	i	0.2	-2.8	39.5*	-0.747
COc1ccc(C(C)C)cc1S(=O)(=O)n1cnc(C)c1	-11.8	i	nt	-3.3	17.8*	0.126
NC(=S)N/N=C/c1ccc(-c2ccccc2)o1	38.2	i	-0.8	10.1	8.3	0.0724
CCCCCCCCOC(=O)c1c(CSC(=N)N)n(C)c2cc(Br)c(OC(C)=O)cc12	99.8*	nt	0.5	nt	nt	0.652
COc1ccc(-c2c(C#N)c(N)nc3c2CCCCCC3)cc1OC	33.9	i	nt	1.8	0.6	-0.193
O=C(N1CCN(c2cccc(Cl)c2)CC1)C1(S(=O)(=O)c2ccc(Cl)cc2)CC1	48.6	i	-9.8	98.7*	3.6	-0.805
COCCn1nnnc1C(c1cccc(C#N)c1)N1CCCCCC1 (stereo not given)	14.1	i	-3.0	-0.9	1.9	-0.55
Cc1cc(=O)[nH]c(SCCCOc2ccc(F)cc2)n1	31.1	i	nt	-6.3	1.6	-0.328
CC1=C(C(=O)OCc2ccccc2)C(/C=C/c2ccccc2)N2C(=O)CCSC2=N1 (stereo not given)	33.2	i	nt	74.8*	3.7	0.105
CCN1CCN(c2ccc(N=Cc3ccccc3O)cc2)CC1	7.5	i	-0.1	-0.5	1.5	-0.448
O=C(Nc1ccc(CN2CCOCC2)cc1)c1ccccc1F	-31.7	i	-0.7	5.0	1.7	0.486
COc1ccc(Cl)cc1C(=O)NCC(C)C	-0.2	i	-0.9	-1.7	4.2	2.06
O=C(NNC(=O)c1cc(O)c(O)c(O)c1)NC1CCCCC1	-19.8	i	0.7	91.7*	3.2	0.507
CCC(c1nnnn1Cc1ccco1)N(Cc1ccccc1OC)Cc1cc2cc(C)ccc2[nH]c1=O (stereo not given)	39.1	i	-2.6	2.7	5.0	-1.16
C=C(C)[C@@H]1CC=C(CN2CCC(N3CCC(C(=O)N4CCCC4)CC3)CC2)CC1	11.2	i	-0.5	79.4*	1.7	0.195
O=C(c1ccco1)N1CCN(C(c2ccccc2Cl)c2nnnn2Cc2cccs2)CC1 (stereo not given)	-17.4	i	-4.6	53.0*	3.3	-0.466
CC(=O)Cn1cnc2c(sc3nc(C)cc(C)c32)c1=O	-7.5	nt	2.1	nt	nt	-0.38
Cc1noc(C)c1CSc1nc2ccccc2n1C	-22.4	+	-6.7	-0.6	3.5	-0.59
O=c1cc(N2CCOCC2)[nH]c(=O)n1C1CCCCC1	-8.0	i	-3.8	-2.4	4.6	3.57
SMILES	CHOP inhibitor	Autophagy HCS	bCat nuc transl	Lmaj promast	MT stabilizer	Dynein cargo inh
Cc1cccc(-n2cc(CNCCN3CCOC3=O)c(-c3cccc(F)c3)n2)c1	-9.6	i	-0.5	11.5	2.6	-1.26
CCn1ncc([N+](=O)[O-])c1C(=O)Nc1cc(C)on1	2.3	i	-1.3	92.4*	2.3	1.18
NC(N)=N/N=C/c1ccc(OCc2ccccc2)cc1	-26.1	i	17.2	100.6*	17.8	-1.86
Cc1ccc(/C=N\NC(=O)c2cc([N+](=O)[O-])cc([N+](=O)[O-])c2)o1	-0.9	i	-0.7	57.6*	5.8	-0.0824
Cc1ccc(NC(=S)N(Cc2cccs2)Cc2cc3cc(C)cc(C)c3[nH]c2=O)cc1	22.3	i	0.3	94.9*	2.3	0.604
Cc1cc2ncn(C(=O)N3CCCCCC3)c2cc1C	4.0	i	-4.2	-0.9	2.0	0.0656
COc1ccccc1/C=C/C1=NC(=C\C=C/c2ccccc2)/C(=O)O1	23.5	i	-0.6	68.8*	4.0	-0.151
COc1ccc(OCCNc2cc(N3CCCCC3)ccc2[N+](=O)[O-])cc1	17.7	i	-0.7	6.0	2.1	0.102
Cc1cccc(Nc2nc(NCc3ccco3)nc(N)c2[N+](=O)[O-])c1	18.3	nt	-2.4	nt	nt	-0.501
Cc1csc(NC(=O)CSc2nnc(-c3ccoc3C)o2)n1	-41.0	i	-1.6	10.4	4.1	1.81
Cc1ccc(Cl)cc1NC(=O)COC(=O)C12CC3CC(CC(C3)C1)C2	78.9*!	i	1.3	-4.1	1.0	0.662
COc1ccc(C2c3ccc4ccccc4c3Oc3ncn(Cc4ccco4)c(=N)c32)cc1OC (stereo not given)	8.2	i	16.3	57.7*	9.6	-0.757
COc1ccc(CN(C(C)=O)c2cccc(C)c2C)cc1	-10.7	i	10.3	0.8	43.0*	0.511
O=C(NCC1CCCO1)C1CC(c2ccc(Cl)c(Cl)c2)=NO1 (stereo not given)	10.8	i	1.1	-2.3	3.2	1.18
COc1ccc(OC)c(-c2cc(C(=O)N3CCN(c4ncccn4)CC3)c3ccccc3n2)c1	14.9	i	0.6	-9.3	3.6	-0.141
O=C(NCCN1C(=O)S/C(=C\c2ccc(F)cc2)C1=O)c1cccc(S(=O)(=O)N2CCOCC2)c1	32.8	i	0.4	34.5	1.8	-0.802
CCOc1ccc(N(CC(=O)Nc2ccc(C)c(C)c2)S(=O)(=O)c2c(C)noc2C)cc1	75.6*	i	7.0	24.5	2.5	-0.743
COc1ccc(C2Nc3ccccc3C(=O)N2Cc2ccccc2)cc1CSc1ccccn1 (stereo not given)	18.3	i	2.3	3.6	2.7	-0.382
COc1ccc(N(C)C(=O)c2ccc3nc(-c4ccccc4)c(-c4ccccc4)nc3c2)cc1	-32.8	i	-0.7	19.5	24.5*	-1.19
